The RNAGym collection of RNA variant scans (doi:10.1126/science.aae0568)
Fewer inactive variants are shown than the library holds.

B1: tRNA (parent)
chain: GUUCCGUUGGCGUAAUGGUAACGCGUCUCCCUCCUAAGGAGAAGACUGCGGGUUCGAGUCCCGUACGGAACG

Variants of: B1
Assay: yeast fitness relative to wild type (ratio to wild type); higher = fitter; tRNA-Arg(CCU), competitive growth, 37 C, YPD
Summary of the method: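 A pool of Saccharomyces cerevisiae strains, each with a tRNA-Arg(CCU) gene variant at the native genomic locus, was competed in YPD at 37°C for 24 hours across six parallel replicates. The variants had been chemically synthesised at a 3% per-site mutation rate over 69 sites, and gene amplicons before and after competition were read by 100-nucleotide paired-end sequencing. Darwinian fitness relative to wild type rested on changes in genotype frequencies. Genotypes required ≥ 100 starting reads, and estimates < 0.5 were set to 0.5.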

Question: With GUUCCGUUGGCGUAAUGGUAACGCGUCUCCCUCCUAAGCAGAAGACUGGGGGUUCGAGUCCCGUUCGGAACG [G39C C49G A65U] as the variant, how does the yeast fitness read?
Answer: Its yeast fitness is at most 0.5.

Question: Which yeast fitness does the source give for GUUCCGUUGGCGUAAUGGUAACGCGUCUCCCUCCUAACGAGAAGACUGCGGGUUCGAGUCCCGAAUGGAACG [G38C U64A C66U] here?
Answer: Its yeast fitness is at most 0.5.

Question: With GUUCCGUUGGCGUAAUGGUAACGCGUCUCCCUCCUAAGAAGAAGAAUGCGGGUUCGAGUCCCGUUCGGAACG [G39A C46A A65U] as the variant, how does the yeast fitness read?
Answer: The yeast fitness was 0.581.

Question: For GUUCCGUUGGCGUAAUGGUAACGCGUCUCCCUCCUAACGAGAAGACUGCGGGUACGAGUCCCGUCCGGAACG [G38C U54A A65C], which yeast fitness is on record?
Answer: The yeast fitness was 0.567.

Question: With GUUCCGUUGGCGUAAUGGUAACGCGUCUCCCUCCUAAGAAGAAGACUGCGGGUUCGAGUCCCGUACGGAGCG [G39A A70G] as the variant, how does the yeast fitness read?
Answer: The yeast fitness was 0.871.

Question: Which yeast fitness does the source give for GUUCCGUUGGCGUAAUGGUAACGCGUCUCCCUCCUAAGAAGAAGACUGCGGGUUCGAGUCCCGUACGGAUCG [G39A A70U] here?
Answer: The yeast fitness was 0.915.

Question: For GUUCCGUUGGCGUAAUGGUAACGCGUCUCCCUCCUAAGAAGAAGAUUGCGGGUUCGAGACCCGUACGGACCG [G39A C46U U59A A70C], which yeast fitness is on record?
Answer: The yeast fitness was at most 0.5.

Question: With GUUCCGUUGGCGUAAUGGUAACGCGUCUCCCUCCUAAGAAGAAGACUGCGGGUUCGAGUCCUGUACGGAACG [G39A C62U] as the variant, how does the yeast fitness read?
Answer: The yeast fitness was 1.05.

Question: Which yeast fitness does the source give for GUUCCGUUGGCGUAAUGGUAACGCGUCUCCCUCCUAAGAAGAAGAUUGCGGGUUCGAGUCCCGUACGGAACG [G39A C46U] here?
Answer: Its yeast fitness is 0.978.

Question: For GUUCCGUUGGCGUAAUGGUAACGCGUCUCCCUCCUAAUGAGAAGACUGCGGGUUCGAGUACCGUACGGAACG [G38U C60A], which yeast fitness is on record?
Answer: Its yeast fitness is 0.541.

Question: Which yeast fitness does the source give for GUUCCGUUGGCGUAAUGGUAACGCGUCUCCCUCCUAAGAAGAAGACUGCGGGUUCGAGUCCUGUACGGAUCG [G39A C62U A70U] here?
Answer: Its yeast fitness is 0.593.

Question: With GUUCCGUUGGCGUAAUGGUAACGCGUCUCCCUCCUAAGAAGGAGACUGCGGGUUCGAGUCCCGUACCGAACG [G39A A42G G67C] as the variant, how does the yeast fitness read?
Answer: Its yeast fitness is at most 0.5.

Question: For GUUCCGUUGGCGUAAUGGUAACGCGUCUCCCUCCUAAGAAGCAGACUGCGGGUUCGAGUCCCGUAUGGAACG [G39A A42C C66U], which yeast fitness is on record?
Answer: The yeast fitness was 0.542.

Question: With GUUCCGUUGGCGUAAUGGUAACGCGUCUCCCUCCUAAGCGGAAGACUGCGGGUUCGAGUCCCGUACGGAACG [G39C A40G] as the variant, how does the yeast fitness read?
Answer: The yeast fitness was 0.67.

Question: Which yeast fitness does the source give for GUUCCGUUGGCGUAAUGGUAACGCGUCUCCCUCCUAAGCUGAAGACUGCGGGUUCGAGUCCCGUACGGAACG [G39C A40U] here?
Answer: The yeast fitness was 0.73.

Question: Which yeast fitness does the source give for GUUCCGUUGGCGUAAUGGUAACGCGUCUCCCUCCUAAGAAGAAGACUGCGGGUUCGAGUCGCGUACGGAACG [G39A C61G] here?
Answer: Its yeast fitness is 0.585.

Question: Which yeast fitness does the source give for GUUCCGUUGGCGUAAUGGUAACGCGUCUCCCUCCUAAUGAGAAGACUGCGCGUUCGAGUCCCGUACGGAACG [G38U G51C] here?
Answer: The yeast fitness was at most 0.5.

Question: For GUUCCGUUGGCGUAAUGGUAACGCGUCUCCCUCCUAAGAAGAAGACUGCGGGUUCGCGUCCCGUACGGAACG [G39A A57C], which yeast fitness is on record?
Answer: Its yeast fitness is 0.663.

Question: Which yeast fitness does the source give for GUUCCGUUGGCGUAAUGGUAACGCGUCUCCCUCCUAAGAAGAAGACUGCGGGUUCGAGUCCCGUACGGAACG [G39A] here?
Answer: The yeast fitness was 0.986.

Question: With GUUCCGUUGGCGUAAUGGUAACGCGUCUCCCUCCUAAGCAGAAGACUGCGGGUUCGAGUCCCGUACGGAACG [G39C] as the variant, how does the yeast fitness read?
Answer: Its yeast fitness is 0.93.

Question: Which yeast fitness does the source give for GUUCCGUUGGCGUAAUGGUAACGCGUCUCCCUCCUAAGCAGAGGACUGCGGGUUCGCGUCCCGUACGGAACG [G39C A43G A57C] here?
Answer: Its yeast fitness is at most 0.5.

Question: With GUUCCGUUGGCGUAAUGGUAACGCGUCUCCCUCCUAAGCAGAAAACUGCGGGUUCGAGUCCGGUACGGAACG [G39C G44A C62G] as the variant, how does the yeast fitness read?
Answer: The yeast fitness was 0.589.

Question: For GUUCCGUUGGCGUAAUGGUAACGCGUCUCCCUCCUAAGCAGCAGACUGCGGGUUCGAGUCCUGUACGGCACG [G39C A42C C62U A69C], which yeast fitness is on record?
Answer: The yeast fitness was at most 0.5.

Question: For GUUCCGUUGGCGUAAUGGUAACGCGUCUCCCUCCUAAGCAGAAGACUGCGGGUUGGAGUCCCGUAUGGAACG [G39C C55G C66U], which yeast fitness is on record?
Answer: The yeast fitness was at most 0.5.

Question: With GUUCCGUUGGCGUAAUGGUAACGCGUCUCCCUCCUAAGAAGGAGACUGCGGGUUCGAGACCCGUACGGAACG [G39A A42G U59A] as the variant, how does the yeast fitness read?
Answer: Its yeast fitness is at most 0.5.

Question: With GUUCCGUUGGCGUAAUGGUAACGCGUCUCCCUCCUAAGAAGGAGACUGCGGGUUCGAGUCCCGUAUGGAACG [G39A A42G C66U] as the variant, how does the yeast fitness read?
Answer: The yeast fitness was at most 0.5.

Question: Which yeast fitness does the source give for GUUCCGUUGGCGUAAUGGUAACGCGUCUCCCUCCUAAGAAGAAGACUGCGGGUUCGAGUCCCGUACGCAACG [G39A G68C] here?
Answer: The yeast fitness was 0.806.

Question: Which yeast fitness does the source give for GUUCCGUUGGCGUAAUGGUAACGCGUCUCCCUCCUAAGAAGAAGACUGCGGGUUCGAGUCCCGUACGAAACG [G39A G68A] here?
Answer: The yeast fitness was 0.853.

Question: For GUUCCGUUGGCGUAAUGGUAACGCGUCUCCCUCCUAAGCAGAAGACUCCGGGUUCGAGUCCGGUACGGAACG [G39C G48C C62G], which yeast fitness is on record?
Answer: The yeast fitness was at most 0.5.

Question: With GUUCCGUUGGCGUAAUGGUAACGCGUCUCCCUCCUAAGCAGAAGACUCCGGGUUCGAGUCCCGUACGGAACG [G39C G48C] as the variant, how does the yeast fitness read?
Answer: Its yeast fitness is 0.688.

Question: Which yeast fitness does the source give for GUUCCGUUGGCGUAAUGGUAACGCGUCUCCCUCCUAAGCAGAAGAUUGCGGGUUCAAGUCCCGUACGGAACG [G39C C46U G56A] here?
Answer: Its yeast fitness is 0.694.

Question: With GUUCCGUUGGCGUAAUGGUAACGCGUCUCCCUCCUAAGCAGAAGACUGGGGGUUCGAGUCCCGUAUGGAACG [G39C C49G C66U] as the variant, how does the yeast fitness read?
Answer: The yeast fitness was at most 0.5.

Question: For GUUCCGUUGGCGUAAUGGUAACGCGUCUCCCUCCUAAGCAGAAGACUGCCGGUUCGAGUCGCGUACGGAACG [G39C G50C C61G], which yeast fitness is on record?
Answer: The yeast fitness was at most 0.5.

Question: For GUUCCGUUGGCGUAAUGGUAACGCGUCUCCCUCCUAAGCAGAACACUGCGGCUUCGAGUCCCGUACGGAACG [G39C G44C G52C], which yeast fitness is on record?
Answer: The yeast fitness was 0.623.

Question: With GUUCCGUUGGCGUAAUGGUAACGCGUCUCCCUCCUAAGAAGAAGACUGCGGGUUCGAGUCUAGUACGGAACG [G39A C61U C62A] as the variant, how does the yeast fitness read?
Answer: The yeast fitness was 0.558.

Question: For GUUCCGUUGGCGUAAUGGUAACGCGUCUCCCUCCUAAGAAGAAGACUGCGGGUUCGAGUUCAGUACGGAACG [G39A C60U C62A], which yeast fitness is on record?
Answer: Its yeast fitness is 0.505.

Question: For GUUCCGUUGGCGUAAUGGUAACGCGUCUCCCUCCUAAGCUGAAGACUGCGGGUUCGAGUCCCGUCCGGAACG [G39C A40U A65C], which yeast fitness is on record?
Answer: Its yeast fitness is at most 0.5.
